Measured values taken from ChEMBL document CHEMBL6134765, “Rapid identification of novel indolylarylsulfone derivatives as potent HIV-1 NNRTIs via miniaturized CuAAC click-chemistry-based combinatorial libraries” (RSC Med Chem, 2025).

What was measured:
[1] = target: Human immunodeficiency virus type 1 reverse transcriptase (Human immunodeficiency virus 1) (UniProt Q72547); assay: Inhibition of recombinant HIV-1 reverse transcriptase at 0.66 mM incubated for 1 hr by ELISA relative to control
Outline: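 Each library compound was tested directly as the crude click mixture (diluted in DMSO to 2 mM per well) against HIV-1 RT at 0.66 mM, using an ELISA-based RT kit following the kit protocol. Blank controls held DMSO, TBTA, CuSO4·5H2O and sodium ascorbate. Inhibition is expressed as a percentage.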

[2] = test system: Human immunodeficiency virus 1; assay: Antiviral activity against wild-type HIV-1 IIIB infected in human MT4 cells incubated for 5 days by spectrophometry based MTT assay; type: functional, organism-based; conditions: Human immunodeficiency virus 1, IIIB, MT4, 120 h
Outline: (§1)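 MTT protection assay in MT-4 cells infected with HIV-1 IIIB or HIV-2 ROD. EC50 is the compound concentration giving 50% protection of the cultures against virus-induced cytotoxicity.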

[3] = test system: Human immunodeficiency virus 2; assay: Antiviral activity against HIV-2 ROD infected in human MT4 cells incubated for 5 days by spectrophotometry based MTT assay; type: functional, organism-based; conditions: Human immunodeficiency virus 2, ROD, MT4, 120 h; outline: as §1
[4] = Cytotoxicity against human MT4 cells assessed as reduction in cell viability incubated for 5 days by MTT assay; type: toxicity, cell-based; conditions: time 5 day
Outline: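 Mock-infected MT-4 cultures were read by MTT for cell viability. CC50 is the concentration that reduces viability by 50%.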

[5] = Selectivity index, ratio of CC50 for cytotoxicity against human MT4 cells to EC50 for antiviral activity against wild-type HIV-1 IIIB infected in human MT4 cells; type: toxicity, cell-based; conditions: read-out: Ratio CC50/EC50
Outline: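 Selectivity index is calculated as CC50 (mock-infected MT-4, MTT) divided by EC50 (HIV-1 IIIB protection of MT-4, MTT).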

[6] = test system: Human immunodeficiency virus 1; assay: Antiviral activity against HIV-1 harboring L100I mutant infected in human MT4 cells assessed as inhibition of virus induced cytotoxicity incubated for 5 days by spectrophometry based MTT assay; type: functional, organism-based; conditions: Human immunodeficiency virus 1, MT4, 120 h
Outline: (§2)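 MT-4 cells (from Dr. N. Yamamoto, Yamaguchi University) infected with single-mutant (L100I, K103N, Y181C, Y188L, E138K) or double-mutant (F227L/V106A; RES056 = K103N/Y181C) HIV-1 strains. Protection against virus-induced cytotoxicity was read by the MTT method. EC50 is the concentration giving 50% protection of the cell cultures.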

[7] = test system: Human immunodeficiency virus 1; assay: Antiviral activity against HIV-1 harboring K103N mutant infected in human MT4 cells assessed as inhibition of virus induced cytotoxicity incubated for 5 days by spectrophometry based MTT assay; type: functional, organism-based; conditions: Human immunodeficiency virus 1, MT4, 120 h; outline: as §2
[8] = test system: Human immunodeficiency virus 1; assay: Antiviral activity against HIV-1 harboring Y181C mutant infected in human MT4 cells assessed as inhibition of virus induced cytotoxicity incubated for 5 days by spectrophometry based MTT assay; type: functional, organism-based; conditions: Human immunodeficiency virus 1, MT4, 120 h; outline: as §2
[9] = test system: Human immunodeficiency virus 1; assay: Antiviral activity against HIV-1 harboring Y188L mutant infected in human MT4 cells assessed as inhibition of virus induced cytotoxicity incubated for 5 days by spectrophometry based MTT assay; type: functional, organism-based; conditions: Human immunodeficiency virus 1, MT4, 120 h; outline: as §2
[10] = test system: Human immunodeficiency virus 1; assay: Antiviral activity against HIV-1 harboring E138K mutant infected in human MT4 cells assessed as inhibition of virus induced cytotoxicity incubated for 5 days by spectrophometry based MTT assay; type: functional, organism-based; conditions: Human immunodeficiency virus 1, MT4, 120 h; outline: as §2
[11] = test system: Human immunodeficiency virus 1; assay: Antiviral activity against HIV-1 harboring F227L/V106A double mutant infected in human MT4 cells assessed as inhibition of virus induced cytotoxicity incubated for 5 days by spectrophometry based MTT assay; type: functional, organism-based; conditions: Human immunodeficiency virus 1, MT4, 120 h; outline: as §2
[12] = test system: Human immunodeficiency virus 1; assay: Antiviral activity against HIV-1 harboring RES056 mutant infected in human MT4 cells assessed as inhibition of virus induced cytotoxicity incubated for 5 days by spectrophometry based MTT assay; type: functional, organism-based; conditions: Human immunodeficiency virus 1, MT4, 120 h; outline: as §2

Row | SMILES | inhibition [1] | EC50 [2] | EC50 [3] | CC50 at 120 h [4] | selectivity ratio [5] | EC50 [6] | EC50 [7] | EC50 [8] | EC50 [9] | EC50 [10] | EC50 [11] | EC50 [12]
1 | Cc1cc(C)cc(S(=O)(=O)c2c(C(=O)NCc3cn(-c4ccc(C(=O)O)cc4Cl)nn3)[nH]c3ccc(Cl)cc23)c1 | < 85% | – | – | – | – | – | – | – | – | – | – | –
2 | COC(=O)Cn1cc(CNC(=O)c2[nH]c3ccc(Cl)cc3c2S(=O)(=O)c2cc(C)cc(C)c2)nn1 | > 85% | 0.045 µM | > 6.46 µM | 6.46 µM | 143 | 0.22 µM | 0.14 µM | 0.8 µM | 11.7 µM | 0.17 µM | 1.07 µM | > 6.46 µM
3 | Cc1cc(C)cc(S(=O)(=O)c2c(C(=O)NCc3cn(CCCc4ccccc4)nn3)[nH]c3ccc(Cl)cc23)c1 | > 85% | 0.39 µM | > 117 µM | 117 µM | 302 | 1.87 µM | 3.25 µM | 2.71 µM | > 117 µM | 1.39 µM | 9.7 µM | > 117 µM
4 | Cc1cc(C)cc(S(=O)(=O)c2c(C(=O)NCc3cn(Cc4cccc([N+](=O)[O-])c4)nn3)[nH]c3ccc(Cl)cc23)c1 | > 85% | 0.23 µM | > 216 µM | > 216 µM | > 939 | 1.9 µM | 2.84 µM | 3.04 µM | 152 µM | 1.3 µM | 9.41 µM | > 216 µM
5 | Cc1cc(C)cc(S(=O)(=O)c2c(C(=O)NCc3cn(Cc4cccc(Cl)c4)nn3)[nH]c3ccc(Cl)cc23)c1 | < 85% | – | – | – | – | – | – | – | – | – | – | –
6 | Nc1ccn([C@@H]2CS[C@H](CO)O2)c(=O)n1 [LAMIVUDINE] | – | – | – | > 87.2 µM | > 17 | – | – | – | 3.56 µM | – | – | –
7 | COC(=O)CCCn1cc(CNC(=O)c2[nH]c3ccc(Cl)cc3c2S(=O)(=O)c2cc(C)cc(C)c2)nn1 | > 85% | 0.035 µM | > 206 µM | 206 µM | 5810 | 0.27 µM | 0.51 µM | 0.58 µM | 9.04 µM | 0.05 µM | 1.66 µM | > 206 µM
8 | Cc1cc(C)cc(S(=O)(=O)c2c(C(=O)NCc3cn(CC(=O)N4CCCC4)nn3)[nH]c3ccc(Cl)cc23)c1 | < 85% | – | – | – | – | – | – | – | – | – | – | –
9 | CCOC(=O)Cn1cc(CNC(=O)c2[nH]c3ccc(Cl)cc3c2S(=O)(=O)c2cc(C)cc(C)c2)nn1 | > 85% | 0.032 µM | 226 µM | > 236 µM | > 7330 | 0.17 µM | 0.34 µM | 0.63 µM | 33.4 µM | 0.1 µM | 1.7 µM | 204 µM
10 | COc1cccc(Cn2cc(CNC(=O)c3[nH]c4ccc(Cl)cc4c3S(=O)(=O)c3cc(C)cc(C)c3)nn2)c1 | < 85% | – | – | – | – | – | – | – | – | – | – | –
11 | Cc1cc(C)cc(S(=O)(=O)c2c(C(=O)NCc3cn(CC(=O)NC4CC4)nn3)[nH]c3ccc(Cl)cc23)c1 | < 85% | – | – | – | – | – | – | – | – | – | – | –
12 | Cc1cc(C)cc(S(=O)(=O)c2c(C(=O)NCc3cn(CC(=O)N4CCOCC4)nn3)[nH]c3ccc(Cl)cc23)c1 | < 85% | – | – | – | – | – | – | – | – | – | – | –
13 | Cc1cccc(Cn2cc(CNC(=O)c3[nH]c4ccc(Cl)cc4c3S(=O)(=O)c3cc(C)cc(C)c3)nn2)c1 | < 85% | – | – | – | – | – | – | – | – | – | – | –
14 | Cc1cc(C)cc(S(=O)(=O)c2c(C(=O)NCc3cn(-c4ccc(C(=O)O)cc4)nn3)[nH]c3ccc(Cl)cc23)c1 | < 85% | – | – | – | – | – | – | – | – | – | – | –
15 | Cc1cc(C)cc(S(=O)(=O)c2c(C(=O)NCc3cn(Cc4ccccc4C)nn3)[nH]c3ccc(Cl)cc23)c1 | < 85% | – | – | – | – | – | – | – | – | – | – | –
16 | Cc1cc(C)cc(S(=O)(=O)c2c(C(=O)NCc3cn(CC(=O)Nc4ccccc4)nn3)[nH]c3ccc(Cl)cc23)c1 | < 85% | – | – | – | – | – | – | – | – | – | – | –
17 | Cc1cc(C)cc(S(=O)(=O)c2c(C(=O)NCc3cn([C@H]4C[C@H](n5cc(C)c(=O)[nH]c5=O)O[C@@H]4CO)nn3)[nH]c3ccc(Cl)cc23)c1 (single isomer, unassigned) | < 85% | – | – | – | – | – | – | – | – | – | – | –
18 | Cc1cc(C)cc(S(=O)(=O)c2c(C(=O)NCc3cn(CC(=O)Nc4ccc(S(C)(=O)=O)cc4)nn3)[nH]c3ccc(Cl)cc23)c1 | < 85% | – | – | – | – | – | – | – | – | – | – | –
19 | Cc1cc(C)cc(S(=O)(=O)c2c(C(=O)NCc3cn(Cc4cccc5ccccc45)nn3)[nH]c3ccc(Cl)cc23)c1 | > 85% | 0.061 µM | > 214 µM | > 214 µM | > 3510 | 0.3 µM | 0.7 µM | 0.62 µM | 25 µM | 0.24 µM | 1.99 µM | 113 µM
